UPR CHOP act: activators of apoptotic CHOP UPR arm, primary screen, cell-based, CHO-CHOP luciferase reporter, luminescence, uHTS. UPR activation; percent of tunicamycin response over DMSO baseline. activation, % at 10 µM. actives 0.34% (n = 330,000);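 active = at 10 µM dose, activation of 40% or more, normalized to positive control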;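 note: 100% = tunicamycin at 10 µg/mL and 0% = DMSO alone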
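Dosing – one dose, 10 µM in 0.5% DMSO · System – CHO-CHOP cells, stable luciferase reporter of PERK-eIF2a-CHOP signalling · Input – 500 cells/well · Control set – tunicamycin 10 µg/mL final as positive, DMSO-only wells as negative · Timing – 6 h compound treatment, 37 °C · Measure – % activation vs tunicamycin · Technique – luminescence read with Steady-Glo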
Apaf-1 inh: inhibitors of human Apaf-1 apoptosome, primary screen, biochemical, DEVD-Rh110 fluorescence, uHTS | Apoptotic protease-activating factor 1 (Homo sapiens), O14727 | reconstituted apoptosome caspase-3 activity | inhibition, % at 20 µM | actives 0.71% (n = 330,000) | AID 489030, 2010; active = inhibition of at least 40% at 20 µM;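 note: plate controls were DMSO wells for no effect and DEVD-CHO caspase inhibitor wells for full effect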
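System: reconstituted apoptosome with Apaf-1, cytochrome c, caspase-9, procaspase-3, dATP; Signal: Rh110 fluorescence intensity; Schedule: 30 min compound preincubation, 50 min activation, room temperature; Reagent: cytochrome c trigger plus (Z-DEVD)2-Rh110 caspase-3 substrate.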
Mdm2-MdmX inh: inhibitors of human Mdm2-MdmX association, primary screen, cell-based, luminescence, split luciferase, SaOS-2, uHTS | Protein Mdm4 (Homo sapiens) + E3 ubiquitin-protein ligase Mdm2 (Homo sapiens), … | SaOS-2 split-luciferase Mdm2/MdmX complementation | inhibition, % at 8 µM | actives 3% (n = 330,000);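 active = inhibition of at least 50% at 8 µM in the primary screen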
UBC13 polyUb: UBC13 polyubiquitin chain formation inhibitors, primary screen, biochemical, TR-FRET, uHTS. Ubiquitin-conjugating enzyme E2 N (Homo sapiens), P61088. inhibition, % at 20 µM. actives 0.47% (n = 330,000); in the data active = inhibition above about 45%, passing the limit was not always enough
XBP1 UPR activ: activators of adaptive XBP1 UPR arm, primary screen, cell-based, CHO-XBP1 luciferase reporter, luminescence, uHTS; actives 0.33% (n = 330,000); AID 463104, 2010; IRE1-XBP1 UPR activation; percent of tunicamycin response, DMSO as zero; activation, % at 20 µM;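 active = versus positive control, 20 µM dose yields 30% or more activation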;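 note: 100% = tunicamycin at 10 µg/mL and 0% = DMSO only wells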
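assay system = CHO-XBP1 luciferase reporter cells | amount = 1000 cells/well | buffer or medium = F12 plus 10% FBS | compound dosing = single point, 20 µM final compound, 1% DMSO | incubation = 16-18 h cell attachment at 37 °C, then 6 h compound exposure | detection = Steady-Glo luminescence read | controls = tunicamycin 10 µg/mL and vehicle-only wells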
Mdm2 MdmX conf: Mdm2-MdmX complex disruptors, retested hits, confirmation, luminescence, single concentration; shares compounds with Mdm2-MdmX inh; Mdm2-MdmX binding, luminescent assay; inhibition, % at 8 µM; actives 55% (n = 10,000); AID 489028, 2010; in the data active = inhibition above about 40%
FLuc counter: full-length luciferase signal inhibition, confirmation, counter-screen for Mdm2/MdmX interaction inhibitor project, cell-based, single concentration, SaOS-2; shares compounds with Mdm2-MdmX inh; SaOS-2 full-length luciferase counterscreen, luminescence; inhibition, % at 8 µM; actives 77% (n = 6,200); AID 504607, 2011;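 active = mean inhibition at 8 µM reaching about 37%, which flags the compound as non-specific, limit read from the data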;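 note: p53-null SaOS-2 cells with luciferase driven by a doxycycline-inducible promoter; compound on cells about two nights before reading with doxycycline added after day one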
An asterisk follows results filed as active; / = no result given. Only some compounds are listed: those with a hit (about 4.1% of all), similar ones and a draw of the others.

SMILES	UPR CHOP act	Apaf-1 inh	Mdm2-MdmX inh	UBC13 polyUb	XBP1 UPR activ	Mdm2 MdmX conf	FLuc counter
CCN(C(=O)COC(=O)CCc1ccccc1)c1ccccc1	1	10	13	0	-2	/	/
FC(F)(F)C(F)(F)C(F)(F)c1nnc2ccc(N3CCOCC3)nn12	0	11	9	4	-4	/	/
Cc1ccc(C(=O)NNC(=O)CCCN2C(=O)/C(=C/c3ccccc3Cl)SC2=S)cc1	0	17	40	25	-4	/	/
COCCOC(=O)c1[nH]c2c(c1C)C(=O)CC(c1cc(OC)ccc1OC)C2 (stereo unspecified)	1	1	48	4	-1	/	/
COc1cc(NC(=O)c2cccc(S(=O)(=O)N3CCCCC3)c2)cc(OC)c1OC	0	-2	31	1	-2	/	/
COc1cc(C(=O)OCC(=O)NCCN2C(=O)CSC2=O)ccc1OCc1c(C)noc1C	-3	-6	9	5	-2	/	/
Cn1c(N)c(C(=O)COC(=O)c2ccccc2C(=O)c2ccc(Cl)c([N+](=O)[O-])c2)c(=O)n(C)c1=O	10	17	99*	1	-3	62*	26
O=C1c2ccccc2/C(=C\c2ccc3[nH]ccc3c2)N1c1ccccc1	4	12	12	0	14	/	/
O=C1NC2NC(=O)N(C(Cc3ccccc3)C(=O)O)C2N1 (stereo unspecified)	0	-7	1	5	2	/	/
CC(=O)c1ccc(OCC(=O)N(C2CCCCC2)C2CCS(=O)(=O)C2)cc1 (stereo unspecified)	0	-7	7	0	-3	/	/
CCOC(=O)C(C)Oc1cccc2c(=O)n(CC(=O)NCc3ccccc3)ccc12 (stereo unspecified)	2	0	66*	14	13	50*	67*
COc1cc(Nc2nc(-c3ccccc3)c3cc(C)ccc3n2)cc(OC)c1OC	4	27	56*	6	4	24	/
Cc1ccc(C)c(Nc2cc(C)nc(-c3ccccc3O)n2)c1	0	20	59*	17	-4	62*	49*
Nc1nc(N)nc(-c2cc([N+](=O)[O-])ccc2O)n1	4	-13	77*	-11	-4	63*	82*
Cc1cc(C)c(NC(=O)c2cccc3c2C(=O)N(C2CCCCC2)C3)c(C)c1	-1	15	63*	-15	-3	-2	/
CCCCC1C(=O)N(c2ccccc2)N(c2ccc(O)cc2)C1=O (stereo unspecified)	-9	3	98*	12	-12	36	8
Cc1nc2n(n1)C(O)c1cc([N+](=O)[O-])ccc1S2 (stereo unspecified)	0	2	-4	-29	4	/	/
Cc1cccc(N2CCN(C(=O)c3cc(S(=O)(=O)N4CCCC4)cn3C)CC2)c1C	-2	17	55*	-2	-1	58*	49*
Cc1cc(/C=N/n2c(COc3ccccc3C)nc3ccccc3c2=O)c(O)c([N+](=O)[O-])c1	1	-2	56*	-117	4	64*	46*
Oc1ccccc1N1CCN(c2ccc3ccccc3n2)CC1	7	10	-182	1	2	/	/
COc1cc2c(c(OC)c1OC)-c1ccc(OC)c(=O)cc1C(NC(C)=O)CC2 (stereo unspecified)	-1	-7	60*	-2	19	58*	118*
CCCN1C=CC(=C2C(=O)c3ccccc3C2=O)C=C1	-9	3	88*	-31	-6	94*	55*
CCOc1ccc(S(=O)(=O)N2CCCCC2)cc1NS(=O)(=O)c1cccs1	1	2	21	-13	-1	/	/
Cc1cccc(CSC(=N)N)c1	-1	8	-15	-3	1	/	/
Cc1ccc(C(=O)c2oc3ccccc3c2NC(=O)c2cc(-c3cc(C)ccc3O)n[nH]2)cc1	10	-11	78*	-22	60*	32	72*
SMILES	UPR CHOP act	Apaf-1 inh	Mdm2-MdmX inh	UBC13 polyUb	XBP1 UPR activ	Mdm2 MdmX conf	FLuc counter
CCN1CCN(c2ccc(S(=O)(=O)N3CCCCC3)cc2NC(=O)c2cccc(Cl)c2)CC1	0	31	17	12	-2	/	/
CC(=O)n1cc(N(C(=O)CCl)c2ccccc2)c2ccccc21	-3	7	97*	7	-7	100*	51*
COc1ccc(OC)c2sc(N(CCCN(C)C)C(=O)CCS(=O)(=O)c3ccccc3)nc12	-9	16	82*	24	-10	77*	21
Cc1ccc2nc(NC(=O)c3ccccn3)sc2c1	9	7	100*	-13	-11	90*	56*
CCOC(=O)N1CCN(C(=O)C(=O)Nc2sc3c(c2C(=O)O)CC(C)(C)OC3)CC1	-1	4	8	-7	-4	/	/
Cc1csc(CN(C)C(=O)CC2C(=O)NCCN2Cc2ccc(F)cc2Cl)n1 (stereo unspecified)	-1	-8	-4	-2	-6	/	/
CC(C)c1cc(NCCCN2CCOCC2)n2c(nc3ccccc32)c1C#N	-2	7	-2	3	-4	/	/
Cc1ccc(CNCc2cc3c(C(C)(C)C)nn(-c4ccccc4)c3[nH]c2=O)cc1	1	12	50*	2	8	31	/
COC(=O)C12CC3CC(C1)CC(n1cnc(Cl)n1)(C3)C2	2	0	7	8	3	/	/
CCOC(=O)c1sc(NC(=O)CSc2nc3c(c(=O)n2-c2ccc(C)cc2)SCC3)c(C(=O)OCC)c1C	2	10	64*	-14	-2	-1	/
NC(=O)c1ccc(N=Nc2c(-c3ccccc3)[nH]n(-c3ccccc3)c2=O)cc1	2	13	93*	-7	4	85*	108*
COc1ccc(N2CCN(C(=O)COc3ccc4c(C)c(C)c(=O)oc4c3C)CC2)cc1	5	24	53*	1	-4	20	/
COc1cc(OC)cc(-c2c(-c3cccs3)c3cc(Br)ccc3n2C)c1	-1	15	21	25	-4	/	/
CCOc1ccccc1NC(=O)NCc1ccccn1	0	3	8	5	-1	/	/
CC(C)c1ccc(/C=C2\SC(=O)N(CC(=O)NC3C=CS(=O)(=O)C3)C2=O)cc1 (stereo unspecified)	6	3	77*	-19	-2	40*	40*
Cn1c(=O)oc2cc(S(=O)(=O)NCCC(=O)N3CCc4ccccc43)ccc21	-1	-15	28	12	-1	/	/
Cc1cc(C)n(-c2nc(SCCN(C)C)c3c4c(sc3n2)CCCC4)n1	3	6	92*	30	10	60*	72*

Bioassay records (PubChem BioAssay)
